Measured values as given in ChEMBL document CHEMBL1141118, “Synthesis and SAR of 5-amino- and 5-(aminomethyl)benzofuran histamine H3 receptor antagonists with improved potency” (J Med Chem, 2005).
pKi: −log10 of the molar value.

How the values were obtained:
Histamine H3 receptor [1] = target: Histamine H3 receptor (Rattus norvegicus, UniProt Q9QYN8); assay: In vitro binding affinity for rat histamine H3 receptor using [3H]N-alpha-methylhistamine
Procedure, shortened: (§1)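 Radioligand binding used membranes from cells transfected with cloned human or rat H3 receptors.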

Histamine H3 receptor [2] = target: Histamine H3 receptor (Homo sapiens, UniProt Q9Y5N1); assay: In vitro binding affinity for human histamine H3 receptor using [3H]N-alpha-methylhistamine; procedure, shortened: as §1
Chain of Histamine H3 receptor (Homo sapiens, UniProt Q9Y5N1) (Q9Y5N1 whole entry): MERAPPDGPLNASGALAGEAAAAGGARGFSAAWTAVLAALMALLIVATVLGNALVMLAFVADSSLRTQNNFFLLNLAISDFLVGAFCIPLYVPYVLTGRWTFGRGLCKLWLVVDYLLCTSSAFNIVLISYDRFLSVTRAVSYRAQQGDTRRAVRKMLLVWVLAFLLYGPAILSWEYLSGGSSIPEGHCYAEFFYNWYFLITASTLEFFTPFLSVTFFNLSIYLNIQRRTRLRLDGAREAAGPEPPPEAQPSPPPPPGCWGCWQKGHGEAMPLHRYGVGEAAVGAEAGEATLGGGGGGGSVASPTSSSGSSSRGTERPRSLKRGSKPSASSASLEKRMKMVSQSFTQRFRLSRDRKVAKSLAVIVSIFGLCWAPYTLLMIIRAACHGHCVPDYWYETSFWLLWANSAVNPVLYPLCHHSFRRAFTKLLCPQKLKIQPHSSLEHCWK

[3] = Maximum plasma concentration upon p.o. dose of 1 mg/kg in rats; type: ADME, organism-based; design: dose 1 mg/kg, route oral; conditions: rat, po
[4] = Plasma clearance upon i.v. dose of 1 mg/kg in rats; type: ADME, organism-based; design: dose 1 mg/kg, route intravenous; conditions: rat, iv
[5] = Oral bioavailability in rat (dose 1 mg/kg); type: ADME, organism-based; conditions: in vivo
[6] = Area under plasma concentration curve of the compound upon p.o. dose of 1 mg/kg in rats; type: ADME, organism-based; design: dose 1 mg/kg, route oral; conditions: rat, in vivo, po
[7] = Terminal half life upon i.v. dose of 1 mg/kg in rats; type: ADME, organism-based; design: dose 1 mg/kg, route intravenous; conditions: rat, in vivo, iv
[8] = Area under plasma concentration curve of the compound upon i.v. dose of 1 mg/kg in rats; type: ADME, organism-based; design: dose 1 mg/kg, route intravenous; conditions: rat, in vivo, iv
[9] = Terminal half life upon p.o. dose of 1 mg/kg in rats; type: ADME, organism-based; design: dose 1 mg/kg, route oral; conditions: rat, in vivo, po

Chain of Histamine H3 receptor (Rattus norvegicus, UniProt Q9QYN8) (Q9QYN8 whole entry): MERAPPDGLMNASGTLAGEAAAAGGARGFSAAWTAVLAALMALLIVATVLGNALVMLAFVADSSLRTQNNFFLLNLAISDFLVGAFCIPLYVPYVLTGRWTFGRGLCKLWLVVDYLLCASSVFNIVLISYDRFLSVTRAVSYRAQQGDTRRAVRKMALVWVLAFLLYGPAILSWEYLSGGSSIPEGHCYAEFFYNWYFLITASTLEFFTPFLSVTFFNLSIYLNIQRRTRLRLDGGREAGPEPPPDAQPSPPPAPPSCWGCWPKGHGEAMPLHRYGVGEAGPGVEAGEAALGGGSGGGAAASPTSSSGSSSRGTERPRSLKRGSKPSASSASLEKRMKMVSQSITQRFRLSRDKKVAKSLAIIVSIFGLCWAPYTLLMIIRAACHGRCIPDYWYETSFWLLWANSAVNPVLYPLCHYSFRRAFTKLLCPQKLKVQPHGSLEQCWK

Row | SMILES | pKi (Histamine H3 receptor [1]) | pKi (Histamine H3 receptor [2]) | further results
1 | C[C@@H]1CCCN1CCc1cc2cc(CNc3ncc([N+](=O)[O-])s3)ccc2o1 | 9.17 | 9.72 | –
2 | C[C@@H]1CCCN1CCc1cc2cc(CNc3ncc(Br)cn3)ccc2o1 | 8.40 | 8.91 | –
3 | C[C@@H]1CCCN1CCc1cc2cc(CNc3ccc(C#N)cn3)ccc2o1 | 8.85 | 9.47 | –
4 | C[C@@H]1CCCN1CCc1cc2cc(Nc3ccc(C#N)cc3)ccc2o1 | 8.87 | 9.57 | –
5 | C[C@@H]1CCCN1CCc1cc2cc(CNc3ccc(C(=O)C(F)(F)F)cc3)ccc2o1 | 8.63 | 9.13 | –
6 | C[C@@H]1CCCN1CCc1cc2cc(CNc3ncccn3)ccc2o1 | 8.49 | 9.08 | Cmax [3]: 34.5 ng/mL; clearance [4]: 47.7 mL/min/kg; bioavailability [5]: 20.6%; AUC [6]: 72.1 ng·h/mL; half-life [7]: 1 h; AUC [8]: 350 ng·h/mL; half-life [9]: 1.7 h
7 | C[C@@H]1CCCN1CCc1cc2cc(Nc3ccc([N+](=O)[O-])cn3)ccc2o1 | 9.96 | 10.30 | –
8 | CCc1cnc(NCc2ccc3oc(CCN4CCC[C@H]4C)cc3c2)nc1 | 9.24 | 9.48 | Cmax [3]: 7.1 ng/mL; clearance [4]: 79.8 mL/min/kg; bioavailability [5]: 9%; AUC [6]: 18.9 ng·h/mL; half-life [7]: 1.7 h; AUC [8]: 210 ng·h/mL
9 | CCc1cnc(Nc2ccc3oc(CCN4CCC[C@H]4C)cc3c2)nc1 | 8.60 | 9.21 | Cmax [3]: 16.2 ng/mL; clearance [4]: 47 mL/min/kg; bioavailability [5]: 29%; AUC [6]: 103 ng·h/mL; half-life [7]: 3.7 h; AUC [8]: 355 ng·h/mL; half-life [9]: 4.8 h
10 | C[C@@H]1CCCN1CCc1cc2cc(Nc3ncccc3[N+](=O)[O-])ccc2o1 | 9.46 | 9.85 | –
11 | C[C@@H]1CCCN1CCc1cc2cc(CNc3ccc([N+](=O)[O-])cc3)ccc2o1 | 8.67 | 9.13 | –
12 | C[C@@H]1CCCN1CCc1cc2cc(Nc3ncccn3)ccc2o1 | 8.70 | 9.51 | –
13 | C[C@@H]1CCCN1CCc1cc2cc(CNc3nccnc3C#N)ccc2o1 | 8.40 | 8.98 | –
14 | C[C@@H]1CCCN1CCc1cc2cc(Nc3ccc(C(F)(F)F)cn3)ccc2o1 | 8.56 | 9.27 | –
15 | C[C@@H]1CCCN1CCc1cc2cc(CNc3ccccc3[N+](=O)[O-])ccc2o1 | 9.06 | 9.51 | –
16 | C[C@@H]1CCCN1CCc1cc2cc(CNc3ccc([N+](=O)[O-])cn3)ccc2o1 | 8.92 | 9.52 | –
17 | C[C@@H]1CCCN1CCc1cc2cc(Nc3cncnc3)ccc2o1 | 9.57 | 10.10 | clearance [4]: 475 mL/min/kg; bioavailability [5]: 0%; AUC [6]: 0 ng·h/mL; half-life [7]: 0.3 h; AUC [8]: 35.9 ng·h/mL
18 | C[C@@H]1CCCN1CCc1cc2cc(Nc3cccc(C#N)c3)ccc2o1 | 8.83 | 9.54 | –
19 | C[C@@H]1CCCN1CCc1cc2cc(CNc3ncc([N+](=O)[O-])cc3[N+](=O)[O-])ccc2o1 | 8.54 | 9.15 | –
20 | C[C@@H]1CCCN1CCc1cc2cc(CNc3cncnc3)ccc2o1 | 8.60 | 9.16 | –
21 | Cc1ccc(C#N)c(Nc2ccc3oc(CCN4CCC[C@H]4C)cc3c2)n1 | 7.75 | 8.53 | –
22 | C[C@@H]1CCCN1CCc1cc2cc(-c3ccc(C#N)cc3)ccc2o1 | – | – | Cmax [3]: 39.6 ng/mL; clearance [4]: 25.7 mL/min/kg; bioavailability [5]: 61.8%; AUC [6]: 426 ng·h/mL; half-life [7]: 5.7 h; AUC [8]: 667 ng·h/mL; half-life [9]: 6.7 h
23 | C[C@@H]1CCCN1CCc1cc2cc(CNc3cnccn3)ccc2o1 | 9.10 | 9.54 | –
24 | C[C@@H]1CCCN1CCc1cc2cc(CNc3ncccc3[N+](=O)[O-])ccc2o1 | 8.57 | 9.37 | –
25 | C[C@@H]1CCCN1CCc1cc2cc(CNc3ncccc3C#N)ccc2o1 | 8.72 | 9.13 | –
26 | C[C@@H]1CCCN1CCc1cc2cc(CNc3cc(C#N)nc(C#N)c3)ccc2o1 | 9.40 | 9.89 | –
27 | C[C@@H]1CCCN1CCc1cc2cc(CNc3cccc(C#N)c3)ccc2o1 | 8.93 | 9.40 | –
28 | C[C@@H]1CCCN1CCc1cc2cc(Nc3ccccc3[N+](=O)[O-])ccc2o1 | 9.06 | 9.66 | –
29 | C[C@@H]1CCCN1CCc1cc2cc(Nc3cnccn3)ccc2o1 | 9.42 | 9.96 | –
30 | C[C@@H]1CCCN1CCc1cc2cc(CNc3ccc(Cl)nn3)ccc2o1 | 8.80 | 9.51 | –
